Square brackets hold non-standard residues; d marks the D form. Peptide text beside a SMILES is read from it. * marks the point of attachment. Hydrocinnamoyl = O=C(CCc1ccccc1)*; Undecanoyl = CCCCCCCCCCC(=O)*; pGlu = O=C1CC[C@@H](C(=O)O)N1; Nicotinoyl = O=C(c1cccnc1)*; Ac6c = NC1(C(=O)O)CCCCC1; NHBn = c1ccc(CN*)cc1; X1 = Fc1ccc(N*)cc1Cl; NHNH2 = NN*

For the assay, the species on record is Rattus norvegicus. Nature of the assay: Inhibition of rat recombinant Rab geranylgeranyltransferase at 100 uM in presence of canine Rab7 and rat REP1 NBD-FPP based continuous fluorimetric assay. The method in brief:
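Continuous fluorometric assay in 96/384-well format: 3 μM Rab7, 3 μM REP1, 9 μM NBD-FPP and 400 nM RabGGTase, with or without inhibitor. […] IC50 was calculated from three independent measurements.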
One may read the inhibition as the drop in the measured response relative to a control, in per cent. With `NCCOC(=O)[C@H](Cc1ccc(O)cc1)NC(=O)[C@H](Cc1ccc(O)cc1)NC(=O)[C@H](Cc1ccc(O)cc1)NC(=O)c1ccc(F)cc1F`, the inhibition was found to be 97%.

As for `O=C(CCc1ccccc1)N[C@@H](CO)C(=O)N[C@@H](Cc1ccccc1)C(=O)N[C@@H](CO)C(=O)NCc1ccccc1` (Hydrocinnamoyl-Ser-Phe-Ser-NHBn), the inhibition turned out to be 95%.

Turning to `O=C(N[C@@H](CO)C(=O)N[C@@H](Cc1ccccc1)C(=O)N[C@@H](CO)C(=O)Nc1ccc(N2CCOCC2)cc1)C(Br)C(Br)c1ccc(F)cc1` (stereo partly specified), the inhibition is 70%.

With `NCCCC[C@H](NC(=O)c1coc(-c2ccccc2)n1)C(=O)NCC(=O)N[C@@H](Cc1ccc(O)cc1)C(=O)O`, the inhibition turned out to be 100%.

Turning to `CC[C@H](C)[C@H](NC(=O)c1ccc(-c2ccccc2)cc1)C(=O)N[C@@H](C(=O)N[C@@H](CCC(N)=O)C(=O)NN)C(C)C`, the inhibition is 84%.

Regarding `CCCCCCCCCCC(=O)N[C@@H](Cc1c[nH]cn1)C(=O)N[C@@H](Cc1c[nH]cn1)C(=O)N[C@@H](CO)C(N)=O` (Undecanoyl-His-His-Ser-NH2), the inhibition was found to be 81%.

Consider `CCCCCc1ccc(CCC(=O)N[C@H](Cc2cnc[nH]2)C(=O)N[C@@H](Cc2ccc(O)cc2)C(=O)N[C@@H](Cc2ccccc2)C(=O)O)cc1`, for which the inhibition is 10%.

With `NNC(=O)[C@H](CCC(N)=O)NC(=O)[C@H](Cc1ccccc1)NC(=O)CNC(=O)CCc1ccccc1` (Hydrocinnamoyl-Gly-Phe-Gln-NHNH2), the inhibition turned out to be 93%.

As to `COC(=O)[C@H](Cc1cn(C(c2ccccc2)(c2ccccc2)c2ccccc2)cn1)NC(=O)[C@H](Cc1ccccc1)NC(=O)CNC(=O)c1csc(-c2cccs2)n1`, the inhibition worked out at 69%.

`CC(C)C[C@H](NC(=O)[C@@H]1CCC(=O)N1)C(=O)N[C@@H](CCCCN)C(=O)NC1(C(=O)Nc2ccc(F)c(Cl)c2)CCCCC1` ([pGlu]LK[Ac6c]-X1): the inhibition is 105%.

On to `O=C(CNC(=O)[C@H](Cc1ccccc1)NC(=O)c1coc(-c2ccccc2)n1)N[C@@H](CO)C(=O)O`, for which the inhibition was determined as 106%.

Turning to `CC(C)C[C@H](NC(=O)/C=C/c1ccccc1)C(=O)N[C@@H](Cc1ccccc1)C(=O)N[C@@H](Cc1ccccc1)C(=O)O`, the inhibition is 75%.

For `CCCCCCCCCCCCCC(=O)OC[C@H](NC(=O)CNC(=O)[C@H](COC(=O)CCCCCCCCCCCCC)NC(=O)c1coc(-c2ccccc2)n1)C(=O)O`, the inhibition stood at 106%.

As to `CCCCCCCCCCCOc1ccc(C(=O)N[C@@H](Cc2ccc(O)cc2)C(=O)N[C@@H](Cc2ccc(O)cc2)C(=O)N[C@@H](Cc2ccc(O)cc2)C(N)=O)cc1`, the inhibition is 103%.

With `CC(C)C[C@H](NC(=O)[C@H](COC(C)(C)C)NC(=O)[C@H](Cc1ccccc1)NC(=O)CCc1ccccc1)C(=O)OCCCl`, the inhibition was found to be 109%.

Turning to `O=C(/C=C/c1ccc(F)cc1)N[C@@H](CO)C(=O)NCC(=O)N[C@@H](CO)C(=O)NC1CCCCC1`, the inhibition is 81%.

`COC(=O)[C@H](Cc1ccc(O)cc1)NC(=O)CNC(=O)[C@H](Cc1ccc(O)cc1)NC(=O)CCc1ccc(F)cc1`: the inhibition amounted to 90%.

For `CCCCCCCCCCCOc1ccc(C(=O)N[C@@H](Cc2c[nH]cn2)C(=O)N[C@@H](Cc2ccc(O)cc2)C(=O)N[C@@H](Cc2ccccc2)C(=O)OCCN)cc1`, the inhibition worked out at 74%.

`NCCCC[C@H](NC(=O)CCc1ccccc1)C(=O)N[C@@H](Cc1c[nH]cn1)C(=O)N[C@@H](CO)C(=O)NC1CCCCC1`: the inhibition was determined as 98%.

As for `COC(=O)[C@H](CO)NC(=O)[C@H](Cc1ccccc1)NC(=O)[C@H](CO)NC(=O)C(Br)C(Br)c1ccc(F)cc1` (stereo partly specified), the inhibition was determined as 80%.

For the compound `CC(C)(C)Oc1ccc(C[C@H](NC(=O)CNC(=O)[C@H](Cc2cn(C(c3ccccc3)(c3ccccc3)c3ccccc3)cn2)NC(=O)c2coc(-c3ccccc3)n2)C(=O)O)cc1`, the inhibition was 80%.

Turning to `CC(C)C[C@H](NC(=O)[C@@H]1CCC(=O)N1)C(=O)N[C@@H](CCCCN)C(=O)NC1(C(N)=O)CCCCC1` ([pGlu]LK[Ac6c]-NH2), the inhibition was 95%.

For the compound `C[C@H](NC(=O)CCc1ccccc1)C(=O)N[C@@H](Cc1ccccc1)C(=O)N[C@@H](CCC(N)=O)C(=O)Nc1nccs1`, the inhibition was determined as 96%.

Consider `O=C(CNC(=O)c1coc(-c2ccccc2)n1)NCC(=O)N[C@@H](Cc1c[nH]cn1)C(=O)Nc1ccc(F)cc1F`, for which the inhibition is 112%.

Regarding `CCCCCCCCCCCC(=O)N[C@@H](Cc1c[nH]cn1)C(=O)N[C@@H](Cc1c[nH]cn1)C(=O)N[C@@H](Cc1ccc(O)cc1)C(=O)NCCCn1ccnc1`, the inhibition came to 124%.

Take `CC[C@H](C)[C@H](NC(=O)[C@H](Cc1ccccc1)NC(=O)c1cccnc1)C(=O)N[C@@H](CCCNC(=N)N)C(N)=O` (Nicotinoyl-Phe-Ile-Arg-NH2): the inhibition turned out to be 79%.

For the compound `COC(=O)[C@H](CCC(N)=O)NC(=O)[C@H](Cc1ccccc1)NC(=O)[C@H](CO)NC(=O)CCc1ccccc1` (Hydrocinnamoyl-Ser-Phe-Gln-OMe), the inhibition worked out at 76%.

As for `C[C@@H](O)[C@H](NC(=O)/C=C/c1ccccc1)C(=O)N[C@@H](Cc1ccccc1)C(=O)N[C@@H](CCC(N)=O)C(=O)Nc1cccc(Br)n1`, the inhibition turned out to be 83%.

As for `COC(=O)[C@H](Cc1ccc(O)cc1)NC(=O)CNC(=O)[C@H](Cc1ccc(O)cc1)NC(=O)c1ccc(F)cc1`, the inhibition came to 93%.

As to `O=C(/C=C/c1ccccc1)N[C@@H](Cc1ccccc1)C(=O)N[C@@H](Cc1ccccc1)C(=O)N[C@@H](Cc1ccc(O)cc1)C(=O)O`, the inhibition worked out at 50%.

`CCCCCCCCCCC(=O)N[C@@H](Cc1ccc(O)cc1)C(=O)N[C@@H](Cc1c[nH]cn1)C(=O)N[C@@H](Cc1c[nH]cn1)C(N)=O` (Undecanoyl-Tyr-His-His-NH2): the inhibition was determined as 79%.

On to `COC(=O)[C@H](CO)NC(=O)CNC(=O)[C@H](CO)NC(=O)/C=C/c1ccc(F)cc1`, for which the inhibition was determined as 63%.

Turning to `O=C(N[C@@H](Cc1ccc(O)cc1)C(=O)N[C@@H](Cc1ccc(O)cc1)C(=O)N[C@@H](Cc1ccc(O)cc1)C(=O)NCc1ccccc1)c1ccc(F)cc1F`, the inhibition turned out to be 70%.

Take `Cc1ccc(C(=O)OC[C@H](NC(=O)CNC(=O)[C@H](COC(=O)c2ccc(C)nc2)NC(=O)c2coc(-c3ccccc3)n2)C(=O)O)cn1`: the inhibition was found to be 100%.

`C[C@@H](O)[C@H](NC(=O)/C=C/c1ccccc1)C(=O)N[C@@H](Cc1ccccc1)C(=O)N[C@@H](CCC(N)=O)C(=O)NCCO`: the inhibition is 118%.

As to `COC(=O)[C@H](CC(C)C)NC(=O)[C@H](CO)NC(=O)[C@H](Cc1ccccc1)NC(=O)c1ccc(-c2ccccc2)cc1`, the inhibition was found to be 94%.

With `C[C@@H](NC(=O)CCc1ccccc1)C(=O)N[C@@H](Cc1ccccc1)C(=O)N[C@@H](CCC(N)=O)C(=O)O`, the inhibition stood at 111%.

For the compound `C[C@@H](O)[C@H](NC(=O)C(Br)C(Br)c1ccccc1)C(=O)N[C@@H](Cc1ccccc1)C(=O)N[C@@H](CCC(N)=O)C(=O)OCCCCO` (stereo partly specified), the inhibition was 60%.

`O=C(CNC(=O)c1coc(-c2ccccc2)n1)N[C@@H](Cc1c[nH]cn1)C(=O)N[C@@H](Cc1c[nH]cn1)C(=O)O`: the inhibition was determined as 96%.

Take `CC[C@H](C)[C@H](NC(=O)c1ccc(-c2ccccc2)cc1)C(=O)N[C@@H](C(=O)N[C@@H](CCC(N)=O)C(=O)OC)C(C)C`: the inhibition was 94%.

With `C[C@H](NC(=O)[C@@H](NC(=O)c1ccc(-c2ccccc2)cc1)[C@@H](C)O)C(=O)N[C@@H](CCC(N)=O)C(=O)Nc1cccc(Br)n1`, the inhibition was found to be 77%.

Values taken from ChEMBL document CHEMBL1153722, “Design, synthesis, and characterization of peptide-based rab geranylgeranyl transferase inhibitors” (J Med Chem, 2009).
